Screening results deposited in PubChem BioAssay by several laboratories.
sPLA2-III inh – Inhibits HGIII-sPLA2 liposome hydrolysis, primary screen; inhibition, % at 12.2 µM; QFRET BODIPY PC-A2 liposome hydrolysis, fluorescence; Q9NZ20; hit rate 0.56% among 370,000;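 active means inhibition above mean plus 3 SD of compounds lying within the high and low control bounds, cut at about 19% in these data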;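 further: 0% = median of test compound wells and 100% = no enzyme DMSO wells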
Target sequence (Q9NZ20 whole entry, looked up): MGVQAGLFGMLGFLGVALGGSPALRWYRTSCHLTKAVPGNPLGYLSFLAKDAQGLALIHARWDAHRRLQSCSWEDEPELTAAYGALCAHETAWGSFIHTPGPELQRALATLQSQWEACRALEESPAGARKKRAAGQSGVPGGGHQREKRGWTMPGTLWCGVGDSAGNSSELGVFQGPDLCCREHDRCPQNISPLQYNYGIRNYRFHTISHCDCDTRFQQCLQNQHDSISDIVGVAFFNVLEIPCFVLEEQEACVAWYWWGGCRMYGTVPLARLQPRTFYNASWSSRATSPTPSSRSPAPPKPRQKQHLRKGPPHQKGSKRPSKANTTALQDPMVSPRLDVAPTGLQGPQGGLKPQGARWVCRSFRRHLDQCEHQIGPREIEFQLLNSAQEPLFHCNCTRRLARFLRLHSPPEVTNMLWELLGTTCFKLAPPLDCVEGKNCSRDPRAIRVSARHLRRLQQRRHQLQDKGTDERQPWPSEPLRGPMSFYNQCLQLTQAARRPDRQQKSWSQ
Rev-erbA mod – modulates human Rev-erb alpha binding to DNA | P20393 | Rev-erbα–FITC-DNA binding, fluorescence polarization, 90 min | activity, % at 10 µM | hit rate 0.79% among 370,000;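 active means activity above about 14%, limit read from the data; passing the limit was not always enough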;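 further: 0% = DMSO wells with 35 nM protein and 100% = DMSO wells with 750 nM protein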
ASAP1 inh – blocks human ASAP1-stimulated Arf1 GTP hydrolysis. AID 624377. hit rate 0.19% among 360,000. inhibition, % at 16.5 µM. Q9ULH1. GDP FP detection; in the data active means inhibition above about 25%;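 further: 0% = vehicle with enzyme and substrate and 100% = no enzyme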
ARFGAP1 inhibitor – inhibitors of rat ARFGAP1 | Q62848 | Arfgap1-stimulated ARF1 GTP hydrolysis, GDP FP detection | inhibition, % at 16.5 µM | hit rate 0.26% among 360,000 | AID 651572;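 active means inhibition above a per-plate limit, mean inhibition of low control wells plus 3 SD, cut at about 25% in these data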;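 further: 0% = DMSO wells with enzyme and 100% = wells lacking Arfgap1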
Target sequence (Q62848 1-136 limits assumed): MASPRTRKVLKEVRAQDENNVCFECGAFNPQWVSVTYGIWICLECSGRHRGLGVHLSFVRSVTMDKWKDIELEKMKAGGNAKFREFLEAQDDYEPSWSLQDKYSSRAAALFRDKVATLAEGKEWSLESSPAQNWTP
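material = rat Arfgap1 catalytic domain, aa 1-136 | also added = human ARF1(Δ1-17)-GTP substrate | compound dosing = one concentration, 16.5 µM, DMSO 1.26% | times = GTP hydrolysis reaction 2 h at 25 °C | measured by = FP, GDP Alexa 633 tracer displaced from anti-GDP antibody, 620/688 nm | evaluation = percent inhibition of Arfgap1-stimulated GTP hydrolysis | replication = single well per compound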
MsrA inhibitor – bovine MsrA inhibition; inhibition, % at 15.5 µM; hit rate 0.75% among 360,000; purified bovine MsrA, absorbance read-out; AID 651718;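 further: 0% = vehicle wells with enzyme and 100% = reference inhibitor wells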
bovine MsrA act – bovine methionine sulfoxide reductase A activation; purified bovine MsrA, absorbance read-out; AID 602163; activation, % at 10.6 µM; hit rate 0.3% among 360,000; in the data active means activation above about 7.5%;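 further: 0% = vehicle and 100% = reference activator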
ASAP1 GAP conf – confirmation of human ASAP1 inhibitors; shares compounds with ASAP1 inh; ASAP1-stimulated Arf1 GTPase, GDP fluorescence polarization; inhibition, % at 16.5 µM; hit rate 37% among 620; AID 624431;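 active means mean inhibition over triplicates exceeds the hit threshold derived for the earlier primary screening run, cut at about 25% in these data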
ARFGAP1 confirm – rat ARFGAP1 inhibition, confirmed; inhibition, % at 16.5 µM; hit rate 30% among 890; shares compounds with ARFGAP1 inhibitor; ARFGAP1-stimulated ARF1 GTP hydrolysis, GDP tracer FP; AID 651608;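 active means average inhibition over triplicates above the hit cutoff set in the earlier primary screen, cut at about 25% in these data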;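 further: 0% = Arfgap1 plus ARF1-GTP with DMSO and 100% = wells lacking Arfgap1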
MsrA conf – bovine MsrA inhibition, confirmed; inhibition, % at 15.5 µM; shares compounds with MsrA inhibitor; purified bovine MsrA, absorbance read-out; hit rate 41% among 2,300;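 further: coupled to thioredoxin reductase with NADPH and selenocystamine and DMSO as substrate; 0% = vehicle only and 100% = full effect of reference inhibitor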
hGIII sPLA2 conf – human GIII-sPLA2 inhibition, confirmation. shares compounds with sPLA2-III inh. recombinant hGIII-sPLA2, BODIPY PC-A2 QFRET fluorescence. inhibition, % at 12.2 µM. hit rate 34% among 2,000;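 active means mean inhibition across triplicates above the hit cutoff set in the earlier primary screen, cut at about 19% in these data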;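 further: 0% = enzyme with DMSO and 100% = DMSO wells lacking enzyme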
535nm interf – 535nm fluorescence interference, HGIII-sPLA2 counter-screen; AID 743282; shares compounds with sPLA2-III inh; BODIPY FL product fluorescence interference, QFRET; hit rate 8.5% among 2,000; inhibition, % at 12.2 µM;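 active means average inhibition above the solvent-only control mean plus 3 SD, cut at about 6% in these data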;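 further: 0% = DMSO with substrate plus product and 100% = DMSO with substrate alone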
Active calls of the source: *; . = no result given. In the library only some 2.7% were active in any assay of this set; here they are far more common. Unless noted, no stated cut-off is given here; in the data, active means inhibition above about 4.5%; inactive means the rest.

SMILES	sPLA2-III inh	Rev-erbA mod	ASAP1 inh	ARFGAP1 inhibitor	MsrA inhibitor	bovine MsrA act	ASAP1 GAP conf	ARFGAP1 confirm	others
O=C1C(N2CCOCC2)=C(n2nnc3ccccc32)C(=O)c2ccccc21	6	6	44*	31*	71*	-6	10	3	MsrA conf=69*
CNc1ccc(/C=C(\CCC(=O)O)c2nc3ccccc3s2)cc1[N+](=O)[O-]	-23	2	30*	2	4.8*	-6	52*	.	MsrA conf=5.4*
O=C(Nc1ccccn1)c1cccs1	3	-2	-8	-1	1	-9	.	.
Cc1ccc(C)c(OCCC(=O)OCc2csc(CC(=O)Nc3ccccc3C)n2)c1	-51	0	-2	9	-1	-2	.	.
COc1ccc(C(=O)Nc2nnc(SCC(=O)Nc3ccc(NC(C)=O)cc3)s2)c(OC)c1	-7	-15	39*	52*	0	0	82*	122*
Clc1ccc(-c2ccc(C=Nc3ccc(N4CCOCC4)cc3)o2)cc1	10	-5	0	-2	4	-3	.	.
O=C1c2ccccc2C(=O)C1c1ccc(Br)cc1	-5	-3	-5	0	0	0	.	.
COc1ccc(OC)c(C=NNC(=O)NN=Cc2cc(OC)ccc2OC)c1	-8	-3	42*	57*	1	-2	96*	92*
C=CC[C@H]1c2ccccc2[C@H]2N3N=Cc4ccccc4[C@H]3[C@H](CCCC)C(=O)N2N1C(=O)c1ccccc1	1	2	.	.	.	.	.	.
CC1=CC2=NC(=O)/C(=C\c3ccc(-c4cccc(Cl)c4)o3)C(=N)N2O1	-1	-30	58*	41*	-1	-3	87*	131*
N#Cc1c(NC(=O)c2ccc(Br)o2)n(-c2ccccc2)c2nc3ccccc3nc12	-8	1	42*	27*	0	-5	20	-1
CCC(=O)NC(c1cccs1)c1cc([N+](=O)[O-])c2cccnc2c1OC (centres undefined)	19*	-7	43*	23	1	-8	13	.	hGIII sPLA2 conf=17;535nm interf=-4
CSc1nc2[nH]c3c(c2c2nncn12)CC(C)(C)OC3	0	0	-4	5	1	-12	.	.
O=C(Nc1ccc2oc(-c3cccnc3)nc2c1)c1ccc2c(c1)OCCO2	-8	-32	27*	42*	1	-2	38*	114*
O=C(N[C@H]1C[C@@H]2O[C@H](CO)CC[C@@H]2O[C@@H]1CCc1ccc(-c2cccnc2)cc1)c1cccc(F)c1	-5	-10	.	.	.	.	.	.
CN(C)c1ccc(/C=N\NC(=O)c2cccc(S(=O)(=O)N(C)C)c2)cc1	13	-4	.	.	.	.	.	.
CCOc1ccc2[nH]c(C(=O)N/N=C/c3cc(OC)c(OC)c(OC)c3)cc2c1	-11	-15	27*	20	5.4*	-5	51*	.	MsrA conf=4.8*
COC(=O)Nc1nnc(/C=C/c2ccccc2)s1	2	3	1	12	3	-4	.	.
Cc1ccc2c(CC(=O)N3CCN(c4ccccc4)CC3)coc2c1	-5	-4	25*	3	1	-3	1	.
C[C@H]1[C@@H](OC(=O)Nc2ccc(C(F)(F)F)cc2)CC[C@@]23CCCN2C(=O)CCC[C@@H]13	-11	3	.	.	.	.	.	.
C/C(=N\NC(=O)c1cc(-c2cccc([N+](=O)[O-])c2)n[nH]1)c1ccccc1O	8	-11	136*	54*	0	-11	150*	152*
Cc1ccc2cc3cc(C(=O)NCc4ccc5c(c4)OCO5)oc3nc2c1	6	-2	54*	68*	0	0	28*	110*
Fc1ccc(Cc2nnc(-c3cccs3)o2)cc1	0	-6	7	-3	0	-1	.	.
Cc1ccc(S(=O)(=O)Nc2ccc(Br)cc2C(NCC(=O)O)c2ccccc2)cc1 (centres undefined)	-48	1	1	-8	0	-11	.	.
Nc1[nH]c(C(=O)c2ccccc2)c(-c2ccncc2)c1C(=O)NC1CC1	5	-3	4	6	1	-4	.	.
SMILES	sPLA2-III inh	Rev-erbA mod	ASAP1 inh	ARFGAP1 inhibitor	MsrA inhibitor	bovine MsrA act	ASAP1 GAP conf	ARFGAP1 confirm	others
CN(Cc1ccccc1)S(=O)(=O)c1cccc(C(=O)OCC2CCCCC2)c1	2	-2	.	.	.	.	.	.
Nc1ccc(O)c2c(=O)cc(-c3ccccc3Cl)oc12	27*	-3	28*	0	0	-4	13	.	hGIII sPLA2 conf=42*;535nm interf=-2
CC(=O)c1ccc(-c2cnc3c(NC=O)cc(-c4ccc(N5CCN(C)CC5)cc4)cn23)cc1	-12	-7	81*	63*	1	-4	155*	139*
Cn1c(=O)n(C)c2cc(/C=N/N=C3/NC(=O)C(CC(=O)O)S3)ccc21 (centres undefined)	3	-2	13	4	6.2*	-8	.	.	MsrA conf=6.7*
C#CCN1CCc2onc(-c3ccc(Br)cc3)c2C1=O	2	-3	-4	8	0	.	.	.
Cc1[nH][nH]c(=O)c1C(c1ccc(-c2ccc(Cl)c(C(=O)O)c2)o1)c1c(C)[nH][nH]c1=O	-3	-3	42*	25*	3	-2	11	-2
O=C(Nc1ccc2oc(-c3ccccc3)nc2c1)c1ccc2c(c1)OCCO2	-8	8	-1	-3	1	-3	.	.
CCOC(=O)N1CCN(C(=O)C[C@@H]2C[C@@]3(C(=O)OC)CCCCC=C3N(Cc3cccc4ccccc34)C2=O)CC1	-8	2	-9	-8	2	-5	.	.
Cc1ccc(NC(=O)C2CCN(c3nnc(-n4cccc4)s3)CC2)cc1C	-2	4	.	.	.	.	.	.
CC(=O)Nc1cc(-c2ccc(N3CCN(C)CC3)cc2)cn2c(-c3cccc(C(C)=O)c3)cnc12	-9	1	54*	38*	2	-1	95*	82*
O=C1NC(=S)NC1=Cc1ccc(O)cc1	3	6	-10	-1	1	2	.	.
Nc1nc(SCc2ccc(Cl)cc2Cl)nc2nc3c(cc12)CCCC3	2	-24	31*	47*	2	-4	69*	68*
CN[C@H]1C[C@H]2c3[nH]c4c(-c5ccc6c(c5)OCO6)cccc4c3CCN2C[C@H]1[C@H](C)O	0	-1	.	.	.	.	.	.
